Compounds with a hit are over-represented: about 1.2% of the library has one in this group of screens.
PfG6PD inh = PfG6PD enzyme inhibitors, primary screen, biochemical, fluorescence intensity, uHTS. glucose-6-phosphate dehydrogenase-6-phosphogluconolactonase (Plasmodium falciparum 3D7). PfGluPho enzyme, NADPH resazurin-diaphorase fluorescence. inhibition, % at 20 µM. 350,000 tested, 0.78% active. AID 504690, 2011;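 active = inhibition reaching at least a set limit at 20 µM in the primary screen, cut at about 59% in these data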;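 also: 0% = DMSO wells with substrate and 100% = DMSO wells lacking glucose-6-phosphate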
G6PDH counter = L. mesenteroides G6PDH inhibitors, counter-screen for G6PDH-coupled screening assays, biochemical, Leuconostoc mesenteroides enzyme; Purified L. mesenteroides G6PDH, diaphorase/resazurin coupled fluorescence, 45 min; 200,000 tested, 0.12% active; inhibition, % at 5 µM; in the data active = inhibition above about 50%
Diaphorase act = compounds boosting diaphorase resazurin reduction – biochemical, uHTS, resorufin fluorescence, counter-screen for diaphorase-coupled primary assays, primary screen; 190,000 tested, 0.005% active; Diaphorase/resazurin coupled assay, 16 min; hits give high values; 1 = vehicle wells, 0 = NADH-free wells; activation factor at 20 µM;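 active = diaphorase activity raised at least twofold by the compound at 20 µM; inactive = activation factor below 2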
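Material: purified diaphorase enzyme from Clostridium kluyveri; Also added: 0.114 mM NADH and 0.1 mM resazurin, final amounts; Doses: single compound dose of 20 µM, 1% DMSO final; Times: 16 min enzyme reaction, ambient temperature; Detection: resorufin fluorescence, excitation 544 nm, emission 590 nm; Measure: increased resorufin signal from activators or reducing compounds.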
HKDC1 inhibitor = HKDC1 hexokinase inhibitors, primary screen, biochemical, fluorescence, uHTS; Q2TB90; recombinant HKDC1, G6PDH/diaphorase resazurin coupled fluorescence; inhibition, % at 20 µM; 340,000 tested, 0.16% active;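 active = inhibition above about 35% when tested at 20 µM, limit read from the data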;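 also: plate controls were DMSO wells with enzyme for no effect and DMSO wells lacking enzyme for full effect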
Target sequence (Q2TB90 whole entry, looked up): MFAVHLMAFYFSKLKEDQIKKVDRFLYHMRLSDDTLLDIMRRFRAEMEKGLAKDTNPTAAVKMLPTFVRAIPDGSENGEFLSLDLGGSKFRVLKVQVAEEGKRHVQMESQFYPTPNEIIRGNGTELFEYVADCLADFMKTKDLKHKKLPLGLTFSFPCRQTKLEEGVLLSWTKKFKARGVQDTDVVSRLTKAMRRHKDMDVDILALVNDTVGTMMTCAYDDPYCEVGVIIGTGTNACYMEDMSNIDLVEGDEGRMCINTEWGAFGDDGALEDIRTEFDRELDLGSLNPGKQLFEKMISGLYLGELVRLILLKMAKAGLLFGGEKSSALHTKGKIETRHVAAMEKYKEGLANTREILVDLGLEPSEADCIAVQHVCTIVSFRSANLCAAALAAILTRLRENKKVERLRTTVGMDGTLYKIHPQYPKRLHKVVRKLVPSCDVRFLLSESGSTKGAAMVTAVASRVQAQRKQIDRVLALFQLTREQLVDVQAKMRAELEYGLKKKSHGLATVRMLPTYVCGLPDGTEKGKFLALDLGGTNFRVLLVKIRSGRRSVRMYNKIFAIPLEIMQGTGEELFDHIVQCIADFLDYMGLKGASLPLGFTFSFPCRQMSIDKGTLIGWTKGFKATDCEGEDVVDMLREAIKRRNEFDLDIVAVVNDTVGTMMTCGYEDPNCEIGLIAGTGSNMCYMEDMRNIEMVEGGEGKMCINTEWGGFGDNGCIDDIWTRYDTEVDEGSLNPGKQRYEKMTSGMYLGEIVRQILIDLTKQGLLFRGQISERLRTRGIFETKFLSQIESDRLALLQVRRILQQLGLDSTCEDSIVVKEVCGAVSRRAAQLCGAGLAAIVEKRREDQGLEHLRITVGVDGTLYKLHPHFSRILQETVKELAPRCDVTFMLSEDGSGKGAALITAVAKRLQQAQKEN
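Assay system: recombinant HKDC1 hexokinase; detection: coupled resazurin fluorescence, excitation 525 nm, emission 613 nm; benchmarks: DMSO-plus-enzyme-mix negative control, buffer-substituted positive control; compound dosing: single 20 µM dose; schedule: 90 min at room temperature in dark; also added: glucose plus 1 mM ATP as hexokinase substrates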
Diaph inh CS = diaphorase inhibitors and chemical oxidizers, primary screen, counter-screen for diaphorase-coupled primary assays, biochemical, uHTS, resorufin fluorescence; diaphorase resazurin-to-resorufin fluorescence, NADH, 16 min; bacterial (C. kluyveri) enzyme, not human; inhibition, % at 20 µM; 190,000 tested, 0.69% active;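 active = primary screen inhibition at 20 µM above a set limit, cut at about 50% in these data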;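 also: plate controls were DMSO with full reaction for no effect and wells lacking NADH for full effect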
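Test system: diaphorase enzyme from Clostridium kluyveri; amount: diaphorase at 0.14 U/mL in enzyme working solution; detection: fluorescence of resorufin formed from resazurin, Ex 544/Em 590 nm; times: reaction incubation of 16 min at room temperature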
Starred values were filed as active, the others as inactive; nt = no result shown.

SMILES	PfG6PD inh	G6PDH counter	Diaphorase act	HKDC1 inhibitor	Diaph inh CS
Cc1ccc(-n2nc3cc(C)c(N)cc3n2)cc1	22.4	24.6	0.2	12.3	76.4*
CC1C(=O)NN=C1C(=O)N/N=C/c1cccs1 (stereo unspecified)	9.7	-0.6	0.8	-5.9	20.0
Cc1ccc(-n2ccnc(SCC(=O)NC3CCCCC3)c2=O)cc1F	13.4	nt	nt	-3.9	nt
O=C(CSc1nnnn1-c1ccc(F)cc1)c1ccc(O)c(O)c1	-26.2	13.7	0.5	-5.7	50.1*
Cc1ccc2cccc(OC(=O)/C=C\c3ccccc3)c2n1	6.3	50.9*	0.7	-0.2	26.1
CC1CC(C)CN(C(=O)c2cccc(S(=O)(=O)N(C)c3ccccc3)c2)C1 (stereo unspecified)	-2.9	nt	nt	-2.3	nt
COc1ccc(NC(=O)CCCNC(=O)Cn2cnc3sc(C)c(C)c3c2=O)c(OC)c1	-3.4	nt	nt	3.6	nt
O=C(O)/C=C/C(=O)Nc1ccc(Oc2ccccc2)cc1	-3.6	nt	nt	-1.3	nt
COc1ccc(N(CCCN2C(=O)c3cccc4cccc(c34)C2=O)C(=O)c2cccc(OC)c2)cc1	23.8	-24.3	0.4	29.5	55.5*
CCOC(=O)c1cc(C(=O)OCC)c(=O)[nH]c1C	-0.3	9.0	1.2	-7.6	-15.1
CCOC(=O)C1=C(Cc2ccc(C)cc2)C(=O)c2ccccc2C1=O	nt	53.7*	0.6	nt	40.5
CCOC(=O)NC1(Nc2cccc(Cl)c2)Oc2ccccc2O1	4.3	11.1	0.4	5.2	55.1*
Oc1ccc(-c2cnns2)c(O)c1	43.7	3.0	0.9	45.4*	9.5
NC(=O)/C=C/C(=O)Nc1ccc(Cl)cc1	-0.8	-1.4	0.8	-3.6	18.1
O=C(O)CC/C(=N/Nc1ncc(C(F)(F)F)cc1Cl)C(=O)O	-0.8	10.0	0.5	-9.6	53.0*
Cc1ccccc1NCc1ccc(O)c2ncccc12	13.9	26.0	0.1	-15.1	92.5*
CCOC(=O)c1ccc(CC(=O)c2ccc(O)c(O)c2O)o1	21.8	42.1	0.2	-12.4	76.1*
CCOC(=O)c1c(C)oc2c1c(CN1CCN(CCO)CC1)c(O)c1ccccc12	33.4	47.5	0.4	29.2	61.0*
O=C(CSCc1ccc(Cl)cc1)N/N=C/c1ccc(Cl)cc1Cl	43.9	1.3	0.9	3.6	10.6
NC(=S)NN=Cc1nccc2c(C(F)(F)C(F)(F)C(F)(F)F)cccc12	-16.7	nt	nt	nt	nt
CC1=C(CC(=O)c2ccccc2)C(=O)c2ccccc2C1=O	-31.9	56.1*	0.8	8.2	19.0
CCOC(=O)c1ccccc1NC(=S)N1CCN(C2CCCCC2)CC1	-3.4	8.1	0.8	-4.1	21.6
CNc1oc(Cc2ccccc2)nc1S(=O)(=O)c1ccc(Cl)cc1	1.3	3.2	0.5	-8.2	53.5*
COc1cc(/C=C2\SC(=O)N(Cc3ccc(Cl)cc3)C2=O)cc([N+](=O)[O-])c1O	-3.4	16.3	0.1	17.4	87.0*
CCOC(=O)c1c(C)oc2c1c(C=NC1CCS(=O)(=O)C1)c(O)c1ccccc12 (stereo unspecified)	9.9	33.7	0.2	4.0	75.8*
SMILES	PfG6PD inh	G6PDH counter	Diaphorase act	HKDC1 inhibitor	Diaph inh CS
NC(=O)CN1CCOCCN(CC(N)=O)CCOCC1	14.3	55.9*	0.9	-0.2	8.2
O=S1(=O)c2ccc(Br)cc2N2CCC[C@@H]2CN1C1CC1	-4.1	nt	nt	4.7	nt
CCc1nnc(NC(=O)C2=CCN(S(=O)(=O)c3ccc(F)cc3)CC2)s1	1.8	nt	nt	-0.3	nt
Cc1ccc(C(=S)N2CCN(Cc3ccccc3)CC2)s1	55.9	7.4	0.9	5.4	13.8
O=C(O)CC1S/C(=N/N=C/c2ccc(-c3ccccc3[N+](=O)[O-])o2)NC1=O (stereo unspecified)	-3.2	12.3	0.5	11.3	52.3*
COc1ccc(O)c(/C=N/NC(=O)CCC(=O)Nc2cccc(C)c2)c1	-28.8	nt	nt	-8.8	nt
Nc1[nH]n2c(=O)cc(-c3ccccc3)nc2c1N=Nc1ccc2c(c1)OCO2	nt	24.2	0.3	nt	68.5*
Cc1occc1C(=O)N/N=C/c1cnn(C)c1C	5.1	-0.7	0.4	0.6	60.1*
O=C(O)c1cccc(C(=O)O)n1	nt	29.0	0.3	nt	70.7*
Cn1c(=O)c(C(=S)NC(=O)C2CC2)c(N)n(Cc2ccccc2)c1=O	nt	-35.2	0.3	nt	65.9*
CC(=O)N(C)C1=C(N2CCOCC2)C(=O)c2ccccc2C1=O	42.4	55.2*	0.5	10.9	48.9
Nc1ccc2nn(-c3cccc4ccccc34)nc2c1	17.0	47.0	0.6	11.4	41.4
CC(C)(C)OC(=O)N1CCC(c2c(C(=O)NC3CC3)cnn2-c2ccccc2)CC1	5.1	nt	nt	-1.2	nt
COc1ccc(CCNC(=O)c2ccccc2NC(=O)C2=C(C)OCCS2)c(OC)c1	8.1	nt	nt	-6.3	nt
CC(C)(C)NC(=O)c1cc(C(C)(C)C)c(O)c(C(C)(C)C)c1	8.3	3.7	1	0.9	3.8
COc1ccc(C(=O)n2cnc3ccccc32)cc1	16.5	nt	nt	-0.4	nt
CCOC(=O)c1c(C)oc2c1c(C=NCCC(=O)O)c(O)c1ccccc12	12.2	51.9*	0.3	13.0	71.0*
Oc1ccc(CNc2ccccc2)c2cccnc12	-30.5	24.8	0.1	-5.0	86.3*
O=C1C=CC(=O)N1Cc1ccncc1	3.6	nt	nt	-2.2	nt
Cc1nc(NC(=O)c2ccccc2)sc1Cc1ccc2c(c1)OCO2	19.1	-9.5	1	15.9	-0.4
Cc1ccc(C)c(NC(=O)CN(C)C(=O)c2cc(-c3cccs3)nn2-c2ccccc2)c1	11.5	nt	nt	-1.9	nt
COc1cc(CN2CCN(Cc3ccc(C)cc3)C(CCO)C2)cc(OC)c1O (stereo unspecified)	38.1	58.4*	0.6	12.1	38.0
CN(c1ccccc1C(=O)N1CCN(c2ccccc2F)CC1)S(=O)(=O)c1ccccc1	-2.0	nt	nt	-5.2	nt
Oc1ccc(Cn2ccnc2)c2cccnc12	-14.4	40.5	0.5	-7.8	54.4*
Cc1ccc2[nH]c3c(c2c1)CCc1cn[nH]c1-3	40.1	-45.4	0.3	20.1	69.7*
SMILES	PfG6PD inh	G6PDH counter	Diaphorase act	HKDC1 inhibitor	Diaph inh CS
Cc1cccc(NC(=O)N2CCC(n3nnc4cc(C)ccc43)CC2)c1	-10.1	19.1	0.2	15.4	78.6*
O=C(c1cccnc1)N1CCC2CC1c1c(Cl)cccc12 (stereo unspecified)	8.0	nt	nt	nt	nt
CCOC(=O)c1c(S(=O)(=O)Nc2ccccn2)c(C)n(C)c1C	-1.2	nt	nt	-6.6	nt
CCc1ccc(N2CC(C(=O)N/N=C/c3cc([N+](=O)[O-])ccc3O)CC2=O)cc1 (stereo unspecified)	-42.3	-11.8	0.5	-7.8	50.6*
Cc1cccc(NC(=O)c2cccc(NC(=O)c3ccco3)c2)c1C	0.8	nt	nt	-4.4	nt
CCCCCN(C(=O)CCC(=O)OCC(=O)Nc1cccc(SC)c1)c1c(N)n(CCCC)c(=O)[nH]c1=O	-13.6	nt	nt	5.6	nt
